Data from ChEMBL document CHEMBL1145471, “Small molecule regulators of autophagy identified by an image-based high-throughput screen” (Proc Natl Acad Sci U S A, 2007).

Tests used:
Type in all cases: functional
[1] = test system: H4; assay: Decrease in FYVE-RFP+ vesicle intensity per cell in human H4 cells after 2 hrs relative to control; parameters: concentration or dose not given beside the values; scale not given: the % may be the effect or the level left
Method in brief: (§1)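 H4 cells stably expressing FYVE-RFP (H4-FYVE), grown in DMEM with 10% FBS, penicillin/streptomycin and 2 mM L-glutamine at 37°C, 5% CO2, seeded in 96-well plates and exposed to compound. Fixed in 4% paraformaldehyde, nuclei stained with 3 μg/ml DAPI, FYVE-RFP+ vesicles quantified by high-throughput fluorescence microscopy against DMSO control. Triplicate wells, mean ± SD.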

[2] = test system: H4; assay: Increase in long-lived protein degradation in human H4 cells after 24 hrs relative to control; parameters: concentration or dose not given beside the values
[3] = test system: H4; assay: Decrease in FYVE-RFP+ vesicle intensity per cell in human H4 cells after 4 hrs relative to control; parameters: concentration or dose not given beside the values; scale not given: the % may be the effect or the level left; method in brief: as §1
[4] = test system: H4; assay: Increase in long-lived protein degradation in human H4 cells after 2 hrs relative to control; parameters: concentration or dose not given beside the values
[5] = test system: H4; assay: Increase in long-lived protein degradation in human H4 cells after 1 hr relative to control; parameters: concentration or dose not given beside the values
[6] = test system: H4; assay: Decrease in FYVE-RFP+ vesicle intensity per cell in human H4 cells after 8 hrs relative to control; parameters: concentration or dose not given beside the values; scale not given: the % may be the effect or the level left; method in brief: as §1
[7] = test system: H4; assay: Increase in long-lived protein degradation in human H4 cells after 4 hrs relative to control; parameters: concentration or dose not given beside the values
[8] = test system: H4; assay: Increase in light chain 3-GFP+ autophagosome vesicle intensity per cell in human H4 cells at 6.2 uM after 24 hrs by high throughput fluorescence microscopy relative to control
Method in brief: (§2)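 H4 cells stably expressing LC3-GFP were grown in DMEM with 10% FBS and 2 mM L-glutamine at 37°C, 5% CO2. They were exposed to each compound for 24 h, with DMSO as negative and rapamycin as positive control. Cells were then fixed in 4% paraformaldehyde and stained with 3 μg/ml DAPI. High-throughput fluorescence imaging scored LC3-GFP spot number, size and intensity, expressed relative to DMSO. Mean ± SD of triplicates; experiments repeated three times.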

[9] = test system: H4; assay: Induction of light chain 3-GFP level in human H4 cells at 6.2 uM after 24 hrs by high throughput fluorescence microscopy relative to control
Method in brief: (§3)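 H4 cells stably expressing LC3-GFP, grown in DMEM with 10% FBS, penicillin/streptomycin and 2 mM L-glutamine at 37°C, 5% CO2. Cells were seeded in 96-well plates and exposed to library compounds at 3–12 μM for 24 h, then fixed in 4% paraformaldehyde and stained with 3 μg/ml DAPI. LC3-GFP spot number, size and intensity were measured by high-throughput fluorescence microscopy and expressed relative to DMSO. Triplicates, mean ± SD.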

[10] = test system: H4; assay: Increase in light chain 3-GFP+ autophagosome vesicle number per cell in human H4 cells at 6.2 uM after 24 hrs by high throughput fluorescence microscopy relative to control; method in brief: as §2
[11] = test system: H4; assay: Increase in light chain 3-GFP+ autophagosome vesicle area per cell in human H4 cells at 6.2 uM after 24 hrs by high throughput fluorescence microscopy relative to control
Method in brief: (§4)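 H4 cells stably expressing LC3-GFP, seeded in 96-well plates and exposed to compound for 24 h; screening concentrations were 3–12 μM, with rapamycin 0.22 μM and bafilomycin A1 0.40 μM. Cells fixed in 4% paraformaldehyde and stained with 3 μg/ml DAPI. Number, size and intensity of LC3-GFP spots measured by high-throughput fluorescence microscopy and expressed as percent of DMSO-treated wells. Rapamycin was the positive control. Triplicate wells, mean ± SD; experiments repeated three times.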

[12] = test system: H4; assay: Induction of light chain 3-GFP level in human H4 cells at 5.2 uM after 24 hrs by high throughput fluorescence microscopy relative to control; method in brief: as §3
[13] = test system: H4; assay: Increase in light chain 3-GFP+ autophagosome vesicle area per cell in human H4 cells at 5.2 uM after 24 hrs by high throughput fluorescence microscopy relative to control; method in brief: as §4
[14] = test system: H4; assay: Increase in light chain 3-GFP+ autophagosome vesicle number per cell in human H4 cells at 5.2 uM after 24 hrs by high throughput fluorescence microscopy relative to control; method in brief: as §2
[15] = test system: H4; assay: Increase in light chain 3-GFP+ autophagosome vesicle intensity per cell in human H4 cells at 5.2 uM after 24 hrs by high throughput fluorescence microscopy relative to control; method in brief: as §2
[16] = test system: H4; assay: Increase in light chain 3-GFP+ autophagosome vesicle intensity per cell in human H4 cells at 6.9 uM after 24 hrs by high throughput fluorescence microscopy relative to control; method in brief: as §2
[17] = test system: H4; assay: Increase in light chain 3-GFP+ autophagosome vesicle area per cell in human H4 cells at 6.9 uM after 24 hrs by high throughput fluorescence microscopy relative to control; method in brief: as §4
[18] = test system: H4; assay: Increase in light chain 3-GFP+ autophagosome vesicle number per cell in human H4 cells at 6.9 uM after 24 hrs by high throughput fluorescence microscopy relative to control; method in brief: as §2
[19] = test system: H4; assay: Induction of light chain 3-GFP level in human H4 cells at 6.9 uM after 24 hrs by high throughput fluorescence microscopy relative to control; method in brief: as §3
[20] = test system: H4; assay: Increase in light chain 3-GFP+ autophagosome vesicle intensity per cell in human H4 cells at 6.0 uM after 24 hrs by high throughput fluorescence microscopy relative to control
Method in brief: (§5)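 H4 cells stably expressing LC3-GFP, seeded in 96-well plates and exposed to compound for 24 h; fixed in 4% paraformaldehyde, nuclei stained with 3 μg/ml DAPI. Automated fluorescence microscopy scored number, size and intensity of LC3-GFP spots; values expressed relative to DMSO-treated wells, rapamycin positive control. Triplicate wells, mean ± SD; experiments repeated three times.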

[21] = test system: H4; assay: Increase in light chain 3-GFP+ autophagosome vesicle area per cell in human H4 cells at 6.0 uM after 24 hrs by high throughput fluorescence microscopy relative to control; method in brief: as §5
[22] = test system: H4; assay: Increase in light chain 3-GFP+ autophagosome vesicle number per cell in human H4 cells at 6.0 uM after 24 hrs by high throughput fluorescence microscopy relative to control
Method in brief: (§6)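 H4 cells stably expressing LC3-GFP, kept in DMEM/10% FBS at 37°C, 5% CO2, were seeded in 96-well plates and exposed to compound for 24 h. Cells were then fixed in 4% paraformaldehyde and stained with 3 μg/ml DAPI. Automated fluorescence microscopy scored the number, size and intensity of LC3-GFP spots. Values are percent of DMSO wells, in triplicate, mean ± SD. Rapamycin served as positive control.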

[23] = test system: H4; assay: Induction of light chain 3-GFP level in human H4 cells at 6.0 uM after 24 hrs by high throughput fluorescence microscopy relative to control; method in brief: as §6
[24] = test system: H4; assay: Effect on FYVE-RFP+ vesicle intensity per cell in human H4 cells after 4 hrs relative to control; parameters: concentration or dose not given beside the values; method in brief: as §1
[25] = test system: H4; assay: Effect on FYVE-RFP+ vesicle intensity per cell in human H4 cells after 2 hrs relative to control; parameters: concentration or dose not given beside the values; method in brief: as §1
[26] = test system: H4; assay: Effect on FYVE-RFP+ vesicle intensity per cell in human H4 cells after 8 hrs relative to control; parameters: concentration or dose not given beside the values; method in brief: as §1

Row | SMILES | Activity [1] | Activity [2] | Activity [3] | Activity [4] | Activity [5] | Activity [6] | Activity [7] | Activity [12] | Activity [13] | Activity [14] | Activity [15] | also measured
1 | O=C1Nc2ccccc2/C1=C1/Nc2ccccc2C1=O [INDIRUBIN] | 73.16% | 100.5% | 35.1% | 94.5% | 105.91% | 59.18% | 95.3% | – | – | – | – | –
2 | CC(C)COCC(CN(Cc1ccccc1)c1ccccc1)N1CCCC1 (stereo unspecified) [BEPRIDIL] | 65.27% | 117.59% | 45.17% | 112.64% | 101.9% | 35.94% | 98.78% | – | – | – | – | Activity [8]: 168.39%; Activity [9]: 111.92%; Activity [10]: 144.05%; Activity [11]: 160.34%
3 | COc1ccc(CCN(C)CCC[C@](C#N)(c2ccc(OC)c(OC)c2)C(C)C)cc1OC [VERAPAMIL] | – | 94.39% | – | 114.92% | 103.33% | – | 97.84% | 132.44% | 200.63% | 168.55% | 238.6% | –
4 | CCCC[C@@H](C=O)NC(=O)[C@H](CC(C)C)NC(=O)OCc1ccccc1 [CALPEPTIN] | 58.44% | 81.62% | 63.28% | 68.3% | 73.3% | 61.02% | 78.67% | – | – | – | – | Activity [16]: 232.89%; Activity [17]: 207.34%; Activity [18]: 177.07%; Activity [19]: 128.87%
5 | CC(/C=C/C(=O)NO)=C\[C@@H](C)C(=O)c1ccc(N(C)C)cc1 [TRICHOSTATIN] | – | – | – | – | – | – | – | 40.15% | 864.85% | 636.52% | 1649.69% | –
6 | C=C1[C@@H](C)[C@H]2[C@H](Cc3ccccc3)NC(=O)[C@]23OC(=O)/C=C/[C@H](O)CCC[C@@H](C)C/C=C/[C@H]3[C@@H]1O [CYTOCHALASIN B] | – | – | – | – | – | – | – | 30.58% | 247.77% | 208.73% | 286.43% | –
7 | CC[C@H]1[C@@H]2C=C[C@H]3[C@@H](C[C@H]4/C=C/C(=O)C5=C[C@H](CCCNC(=O)/C=C\C[C@H]34)NC5=O)[C@H]2C[C@H]1C [IKARUGAMYCIN] | – | – | – | – | – | – | – | 50.16% | 107.27% | 75.79% | 172.85% | –
8 | CC1(C)[C@@H](O)C[C@H]2[C@](C)(O)[C@@H]3CC[C@@H]4[C@@H](O)[C@@]3(C[C@@H](O)[C@@]21O)C[C@@]4(C)O [GRAYANOTOXIN III] | 45.44% | 91.03% | 39.37% | 96.23% | 95.81% | 39.83% | 90.49% | – | – | – | – | Activity [20]: 210.65%; Activity [21]: 154.31%; Activity [22]: 130.17%; Activity [23]: 129.36%
9 | CC(C)[C@@H](O)CC[C@@H](C)[C@H]1CC[C@H]2[C@@H]3CC=C4C[C@@H](O)CC[C@]4(C)[C@H]3CC[C@]12C | 38.02% | 106.22% | 38.32% | 105.76% | 125.06% | 38.51% | 89.7% | – | – | – | – | Activity [8]: 648.9%; Activity [9]: 108.2%; Activity [10]: 220.93%; Activity [11]: 299.59%
10 | Fc1ccc(C(c2ccc(F)cc2)N2CCN(C/C=C/c3ccccc3)CC2)cc1 [FLUNARIZINE] | 53.92% | 113.6% | 44.48% | 107.1% | 97.33% | 48.6% | 93.65% | 104.67% | 179.26% | 155.03% | 203.66% | –
11 | O=S(=O)(c1cccc2c(Cl)cccc12)N1CCCNCC1 | – | – | – | – | – | – | – | – | – | – | – | Activity [16]: 447.81%; Activity [17]: 272.31%; Activity [18]: 210.65%; Activity [19]: 82.33%
12 | CC1(C)C(C=C(Cl)Cl)C1C(=O)OC(C#N)c1cccc(Oc2ccccc2)c1 (stereo not drawn) [ALPHA-CYPERMETHRIN] | 33.75% | 103.75% | 29.13% | 95.28% | 94.75% | 58.22% | 98.36% | – | – | – | – | Activity [20]: 208.14%; Activity [21]: 200.12%; Activity [22]: 174.74%; Activity [23]: 97.45%
13 | O=c1cc(N2CCOCC2)oc2c(-c3ccccc3)cccc12 [LY-294002] | 24.99% | – | 14.79% | – | – | 11.09% | – | – | – | – | – | –
14 | COc1ccc(CCCOC(Cn2ccnc2)c2ccc(OC)cc2)cc1 (stereo unspecified) | – | – | – | – | – | – | – | – | – | – | – | Activity [8]: 285.59%; Activity [9]: 42.96%; Activity [10]: 179.88%; Activity [11]: 209.11%
15 | CN(CCc1ccc(Cl)c(Cl)c1)CC(O)COc1ccc(NS(C)(=O)=O)cc1 (stereo unspecified) | – | 96.25% | – | 86.27% | 95.15% | – | 91.75% | 135.28% | 192.05% | 166.24% | 222.83% | Activity [24]: 71.97%; Activity [25]: 68.06%; Activity [26]: 66.35%
16 | C=C[C@H]1CN2CC[C@H]1C[C@H]2[C@H](O)c1ccnc2ccc(OC)cc12 [QUININE] | – | 103.56% | – | 110.94% | 94.35% | – | 99.32% | – | – | – | – | Activity [16]: 165.01%; Activity [24]: 78.03%; Activity [25]: 70.35%; Activity [17]: 160.38%; Activity [18]: 146.94%; Activity [26]: 60.7%; Activity [19]: 115.16%
